ChEMBL document CHEMBL1146983, “The design and synthesis of human branched-chain amino acid aminotransferase inhibitors for treatment of neurodegenerative diseases” (Bioorg Med Chem Lett, 2006)

target: T1, Branched-chain-amino-acid aminotransferase, cytosolic (Homo sapiens, UniProt P54687); assay: Inhibition of human BCATc
T1 sequence (P54687 whole entry): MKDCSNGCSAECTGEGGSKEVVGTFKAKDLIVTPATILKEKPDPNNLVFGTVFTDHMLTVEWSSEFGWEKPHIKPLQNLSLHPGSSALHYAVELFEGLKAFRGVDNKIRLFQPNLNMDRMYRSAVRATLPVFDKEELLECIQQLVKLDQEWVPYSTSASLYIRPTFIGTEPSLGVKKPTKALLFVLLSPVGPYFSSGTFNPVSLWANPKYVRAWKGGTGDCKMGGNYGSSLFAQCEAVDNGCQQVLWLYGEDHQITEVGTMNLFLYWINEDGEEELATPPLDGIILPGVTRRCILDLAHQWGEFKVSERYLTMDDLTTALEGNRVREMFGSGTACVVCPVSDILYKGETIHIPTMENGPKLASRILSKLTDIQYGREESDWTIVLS
Summary of the method: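 Recombinant hBCATc (E. coli-expressed, purified; 50-100 nM) coupled to saturating purified bovine liver GDH. Mix: 25 mM NaPi pH 7.8, 0.75 mM L-leucine, 0.5 mM α-ketoglutarate, 10 μM pyridoxal phosphate, 1 mM NAD+, 4 mM ADP, 2 mM DTT, 12.5 mM EDTA, 1% DMSO final. 37 °C; A340 read over 20 min. IC50 from 8 to 10 point curves.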

Row | Compound | IC50
1 | Cc1cccc(S(=O)(=O)NNC(=O)c2cccc3c2oc2ccccc23)c1 | 2.8 µM
2 | O=C(NNS(=O)(=O)c1ccccc1)c1ccc2ncccc2c1 | 13.3 µM
3 | O=C(NNS(=O)(=O)c1ccccc1)c1cc2ccccc2o1 | 18.3 µM
4 | O=C(NNS(=O)(=O)c1ccccc1)c1cc2ccccc2[nH]1 | 36 µM
5 | O=C(NNS(=O)(=O)c1ccccc1)c1cnc2ccccc2c1 | 33.3 µM
6 | O=C(NNS(=O)(=O)c1ccccc1)c1cc2cc(Br)ccc2o1 | 2.5 µM
7 | Cc1cccc(S(=O)(=O)NNC(=O)c2cc3cc(Cl)ccc3o2)c1 | 1.2 µM
8 | COc1ccc2[nH]c(C(=O)NNS(=O)(=O)c3ccccc3)cc2c1 | 56.8 µM
9 | Cc1ccccc1S(=O)(=O)NNC(=O)c1ccc2oc3ccccc3c2c1 | 3.2 µM
10 | O=C(NNS(=O)(=O)c1ccccc1)c1ccc2oc3ccccc3c2c1 | 2.35 µM
11 | O=C(NNS(=O)(=O)c1cccc(Cl)c1)c1cccc2c1oc1ccccc12 | > 35 µM
12 | Cc1ccccc1S(=O)(=O)NNC(=O)c1cc2cc(Cl)ccc2[nH]1 | 1.16 µM
13 | O=C(NNS(=O)(=O)c1ccccc1)c1cc2cc(Br)ccc2[nH]1 | 15 µM
14 | O=C(NNS(=O)(=O)c1ccccc1Cl)c1cc2cc(Cl)ccc2o1 | 5.7 µM
15 | O=C(NNS(=O)(=O)c1ccccc1)c1cc2cc(Cl)ccc2o1 | 4.2 µM
